From ChEMBL document CHEMBL1134488, “Potent reversible inhibitors of the protein tyrosine phosphatase CD45” (J Med Chem, 2001)
Where a SMILES comes first, the peptide text is derived from it. The star is where a group is joined. Phenanthrenequinone2carbonyl = O=C1C(=O)c2cc(C(=O)*)ccc2-c2ccccc21; 3Phenanthroyl(9,10-dioxo) = O=C1C(=O)c2ccc(C(=O)*)cc2-c2ccccc21; X1 = O=C1C(=O)c2cc(N*)ccc2-c2ccccc21

Tests used:
T-cell [1] = assay: In vitro inhibition of human T-cell proliferation; type: functional, cell-based
[2] = target: T1, Tyrosine-protein phosphatase non-receptor type 1 (Homo sapiens, UniProt P18031); assay: Inhibitory concentration against PTP1B using lck as substrate
T1 sequence (P18031 whole entry): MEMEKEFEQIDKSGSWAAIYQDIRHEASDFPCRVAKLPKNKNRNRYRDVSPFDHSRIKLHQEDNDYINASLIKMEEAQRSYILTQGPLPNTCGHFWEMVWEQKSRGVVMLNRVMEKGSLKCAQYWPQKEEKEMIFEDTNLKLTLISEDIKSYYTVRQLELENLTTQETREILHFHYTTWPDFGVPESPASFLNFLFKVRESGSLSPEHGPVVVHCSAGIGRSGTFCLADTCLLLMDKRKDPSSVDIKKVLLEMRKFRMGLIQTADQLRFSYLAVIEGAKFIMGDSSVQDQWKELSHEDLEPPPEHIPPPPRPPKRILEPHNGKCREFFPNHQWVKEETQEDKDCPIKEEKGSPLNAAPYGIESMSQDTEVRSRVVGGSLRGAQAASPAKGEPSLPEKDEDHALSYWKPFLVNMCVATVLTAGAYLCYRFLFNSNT

T-cell [3] = assay: Cytotoxicity measured against human T-cells; type: functional
[4] = target: T2, Receptor-type tyrosine-protein phosphatase C (Homo sapiens, UniProt P08575); assay: In vitro inhibitory activity against the cytosolic portion of CD45 protein-tyrosine phosphatase using pNPP as the substrate
T2 sequence (P08575 whole entry): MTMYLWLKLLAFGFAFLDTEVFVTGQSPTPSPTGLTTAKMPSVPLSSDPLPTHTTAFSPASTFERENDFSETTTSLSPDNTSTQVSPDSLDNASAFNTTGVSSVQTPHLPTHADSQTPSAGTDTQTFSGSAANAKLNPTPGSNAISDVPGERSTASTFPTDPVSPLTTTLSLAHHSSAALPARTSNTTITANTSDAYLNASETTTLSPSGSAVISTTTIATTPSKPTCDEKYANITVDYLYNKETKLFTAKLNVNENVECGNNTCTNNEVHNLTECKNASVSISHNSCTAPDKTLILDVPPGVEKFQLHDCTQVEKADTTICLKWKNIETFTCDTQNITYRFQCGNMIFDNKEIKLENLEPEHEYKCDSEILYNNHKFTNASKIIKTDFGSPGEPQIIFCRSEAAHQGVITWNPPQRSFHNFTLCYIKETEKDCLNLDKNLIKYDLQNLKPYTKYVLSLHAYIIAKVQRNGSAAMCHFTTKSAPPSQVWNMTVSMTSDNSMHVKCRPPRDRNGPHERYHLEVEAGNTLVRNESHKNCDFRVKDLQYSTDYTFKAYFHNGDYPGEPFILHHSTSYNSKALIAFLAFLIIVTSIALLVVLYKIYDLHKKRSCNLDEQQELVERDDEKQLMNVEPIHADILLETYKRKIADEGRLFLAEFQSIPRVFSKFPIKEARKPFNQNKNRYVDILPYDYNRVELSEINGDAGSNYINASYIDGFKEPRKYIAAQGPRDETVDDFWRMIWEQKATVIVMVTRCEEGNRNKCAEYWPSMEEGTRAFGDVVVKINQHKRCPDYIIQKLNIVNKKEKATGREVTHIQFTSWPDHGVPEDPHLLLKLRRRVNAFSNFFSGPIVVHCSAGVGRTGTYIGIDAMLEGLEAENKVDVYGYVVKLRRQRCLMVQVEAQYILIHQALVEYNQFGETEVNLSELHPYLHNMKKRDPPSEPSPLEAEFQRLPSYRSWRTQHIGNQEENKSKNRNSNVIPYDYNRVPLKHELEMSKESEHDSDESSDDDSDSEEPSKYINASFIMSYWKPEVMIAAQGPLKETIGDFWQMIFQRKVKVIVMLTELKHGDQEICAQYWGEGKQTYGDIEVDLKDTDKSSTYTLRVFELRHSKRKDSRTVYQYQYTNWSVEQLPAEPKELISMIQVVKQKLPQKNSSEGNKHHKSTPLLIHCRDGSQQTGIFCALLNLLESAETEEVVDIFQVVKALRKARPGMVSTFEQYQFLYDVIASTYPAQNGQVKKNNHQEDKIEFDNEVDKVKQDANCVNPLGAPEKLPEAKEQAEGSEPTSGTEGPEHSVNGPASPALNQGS

[5] = target: T2, Receptor-type tyrosine-protein phosphatase C; assay: Inhibitory concentration against CD45 protein-tyrosine phosphatase using lck-10 mer as substrate
Procathepsin L = Procathepsin L (Homo sapiens, UniProt P07711); assay: Inhibitory concentration against Cathepsin L
Chain of Procathepsin L (P07711 whole entry): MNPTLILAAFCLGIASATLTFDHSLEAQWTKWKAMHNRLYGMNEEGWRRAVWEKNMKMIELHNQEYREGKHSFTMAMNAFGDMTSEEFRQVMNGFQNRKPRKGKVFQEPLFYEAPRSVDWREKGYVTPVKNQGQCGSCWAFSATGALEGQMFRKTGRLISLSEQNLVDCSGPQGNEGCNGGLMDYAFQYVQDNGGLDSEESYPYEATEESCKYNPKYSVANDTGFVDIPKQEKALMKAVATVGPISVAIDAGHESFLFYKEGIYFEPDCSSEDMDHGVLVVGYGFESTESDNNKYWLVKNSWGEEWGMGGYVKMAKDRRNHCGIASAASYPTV
Summary of the method: (§1)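 Cysteine protease assays. Peptide substrates were CBZ-L-lysine p-nitrophenyl ester, Z-Phe-Arg-NH-Mec and Z-Val-Val-Arg-NH-Mec. Values are means of experiments run in triplicate, given in µM.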

[6] = target: T3, Tyrosine-protein phosphatase non-receptor type 13 (Homo sapiens, UniProt Q12923); assay: Inhibitory concentration against FAP-1 pNPP
T3 sequence (Q12923 whole entry): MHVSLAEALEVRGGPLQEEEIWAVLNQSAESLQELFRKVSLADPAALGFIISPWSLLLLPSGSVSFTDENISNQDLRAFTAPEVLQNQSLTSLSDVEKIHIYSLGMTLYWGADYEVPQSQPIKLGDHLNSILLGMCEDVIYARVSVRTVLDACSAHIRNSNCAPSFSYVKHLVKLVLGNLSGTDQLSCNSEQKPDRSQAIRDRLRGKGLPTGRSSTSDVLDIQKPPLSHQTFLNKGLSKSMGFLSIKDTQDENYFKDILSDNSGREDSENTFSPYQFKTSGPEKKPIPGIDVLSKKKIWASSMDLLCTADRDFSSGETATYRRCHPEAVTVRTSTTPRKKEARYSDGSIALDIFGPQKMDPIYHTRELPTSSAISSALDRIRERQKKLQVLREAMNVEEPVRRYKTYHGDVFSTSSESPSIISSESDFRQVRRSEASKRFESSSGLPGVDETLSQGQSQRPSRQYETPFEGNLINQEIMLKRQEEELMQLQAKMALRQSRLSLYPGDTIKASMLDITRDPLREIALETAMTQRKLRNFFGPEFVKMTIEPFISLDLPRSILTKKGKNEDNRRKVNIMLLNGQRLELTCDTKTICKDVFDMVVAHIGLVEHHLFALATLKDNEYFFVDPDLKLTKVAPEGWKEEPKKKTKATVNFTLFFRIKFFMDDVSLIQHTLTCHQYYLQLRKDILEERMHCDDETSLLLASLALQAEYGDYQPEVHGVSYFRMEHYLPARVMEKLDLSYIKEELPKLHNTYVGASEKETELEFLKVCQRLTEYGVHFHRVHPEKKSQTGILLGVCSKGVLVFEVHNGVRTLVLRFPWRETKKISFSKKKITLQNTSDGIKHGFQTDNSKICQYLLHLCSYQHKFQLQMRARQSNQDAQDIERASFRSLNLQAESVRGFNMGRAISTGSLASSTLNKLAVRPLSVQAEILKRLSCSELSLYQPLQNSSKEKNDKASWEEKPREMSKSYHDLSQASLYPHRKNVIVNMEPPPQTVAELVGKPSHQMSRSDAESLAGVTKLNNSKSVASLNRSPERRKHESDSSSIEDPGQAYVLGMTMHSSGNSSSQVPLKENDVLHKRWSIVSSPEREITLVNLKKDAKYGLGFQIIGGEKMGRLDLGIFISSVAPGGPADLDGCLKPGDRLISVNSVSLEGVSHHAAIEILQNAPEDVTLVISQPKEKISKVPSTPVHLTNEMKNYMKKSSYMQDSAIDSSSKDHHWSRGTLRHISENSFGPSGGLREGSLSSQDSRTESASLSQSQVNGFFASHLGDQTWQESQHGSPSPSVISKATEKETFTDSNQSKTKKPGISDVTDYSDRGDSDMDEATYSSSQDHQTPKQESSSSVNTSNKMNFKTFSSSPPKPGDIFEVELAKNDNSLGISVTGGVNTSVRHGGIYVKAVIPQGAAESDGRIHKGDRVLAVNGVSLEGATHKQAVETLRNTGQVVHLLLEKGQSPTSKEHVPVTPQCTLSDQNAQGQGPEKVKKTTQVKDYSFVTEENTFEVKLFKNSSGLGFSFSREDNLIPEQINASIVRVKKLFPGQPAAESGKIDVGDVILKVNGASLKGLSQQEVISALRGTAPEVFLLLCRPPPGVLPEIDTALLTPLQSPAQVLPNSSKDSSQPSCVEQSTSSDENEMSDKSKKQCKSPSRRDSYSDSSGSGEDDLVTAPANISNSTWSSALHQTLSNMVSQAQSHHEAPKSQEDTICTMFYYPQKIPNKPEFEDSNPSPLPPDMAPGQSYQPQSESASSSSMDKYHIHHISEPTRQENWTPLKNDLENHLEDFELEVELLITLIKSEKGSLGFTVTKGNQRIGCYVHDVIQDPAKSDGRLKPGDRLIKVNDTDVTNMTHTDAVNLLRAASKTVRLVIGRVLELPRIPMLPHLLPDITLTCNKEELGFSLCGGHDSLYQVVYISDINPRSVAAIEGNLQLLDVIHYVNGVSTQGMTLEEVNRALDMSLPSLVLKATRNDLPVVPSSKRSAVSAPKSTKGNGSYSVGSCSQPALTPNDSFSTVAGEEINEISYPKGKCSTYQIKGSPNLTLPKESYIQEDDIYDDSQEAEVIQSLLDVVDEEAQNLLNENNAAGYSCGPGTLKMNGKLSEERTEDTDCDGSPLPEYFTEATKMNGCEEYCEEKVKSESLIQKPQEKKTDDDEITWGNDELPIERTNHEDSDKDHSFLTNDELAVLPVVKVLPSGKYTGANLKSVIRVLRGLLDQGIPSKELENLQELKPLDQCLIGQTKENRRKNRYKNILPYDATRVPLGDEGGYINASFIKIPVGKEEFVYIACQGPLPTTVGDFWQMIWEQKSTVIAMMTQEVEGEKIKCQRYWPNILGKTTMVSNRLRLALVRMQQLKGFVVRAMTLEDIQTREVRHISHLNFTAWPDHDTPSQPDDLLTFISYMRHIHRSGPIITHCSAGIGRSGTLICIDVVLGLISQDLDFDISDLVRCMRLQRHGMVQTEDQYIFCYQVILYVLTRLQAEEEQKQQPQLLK

Cathepsin S = Cathepsin S (Homo sapiens, UniProt P25774); assay: Inhibitory concentration against Cathepsin S; summary of the method: as §1
Chain of Cathepsin S (P25774 whole entry): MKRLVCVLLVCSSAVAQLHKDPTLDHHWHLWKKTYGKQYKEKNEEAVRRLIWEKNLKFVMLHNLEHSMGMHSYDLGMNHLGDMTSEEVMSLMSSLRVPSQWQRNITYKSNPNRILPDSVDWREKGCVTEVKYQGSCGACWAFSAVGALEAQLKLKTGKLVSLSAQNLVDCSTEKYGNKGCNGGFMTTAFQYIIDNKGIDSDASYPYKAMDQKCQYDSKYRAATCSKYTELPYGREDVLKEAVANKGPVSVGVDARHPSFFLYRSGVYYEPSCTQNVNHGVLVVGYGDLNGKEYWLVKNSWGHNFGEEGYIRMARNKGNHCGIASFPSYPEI

[7] = target: T3, Tyrosine-protein phosphatase non-receptor type 13; assay: Inhibitory concentration against FAP-1 using lck-10 mer as substrate
Cathepsin B = Cathepsin B (Homo sapiens, UniProt P07858); assay: Inhibitory concentration against Cathepsin B; summary of the method: as §1
[8] = target: T2, Receptor-type tyrosine-protein phosphatase C; assay: Inhibitory concentration against CD45 protein-tyrosine phosphatase pNPP

SMILES	IC50 (T-cell [1])	IC50 [2]	CC50 (T-cell [3])	IC50 [4]	also measured
CC(C)(C)OC(=O)CNC(=O)c1ccc2c(c1)C(=O)C(=O)c1ccccc1-2	0.4 µM	> 30 µM	10 µM	–	–
O=C(Nc1ccc2c(c1)-c1ccccc1C(=O)C2=O)c1ccccc1F	2.9 µM	> 30 µM	15 µM	1.2 µM	IC50 [5]: 5.8 µM
O=C(O)CC/N=C1\C=C(O)C(=O)c2ccccc21	–	–	–	> 30 µM	–
CC(C)(C)OC(=O)CNC(=O)c1ccc2c(c1)-c1ccccc1C(=O)C2=O	0.32 µM	–	3.2 µM	0.6 µM	–
COC(=O)CCC(=O)Nc1ccc2c(c1)C(=O)C(=O)c1cc(NC(=O)CCC(=O)OC)ccc1-2	–	–	7 µM	–	IC50 (Procathepsin L): 5.4 µM; IC50 [6]: 12 µM; IC50 (Cathepsin S): > 10 µM; IC50 [7]: > 30 µM; IC50 (Cathepsin B): > 10 µM; IC50 [5]: 2.9 µM
CC(=O)N[C@@H](CCC(=O)O)C(=O)NCC(=O)N[C@@H](CCC(N)=O)C(=O)N[C@@H](CC(=O)Nc1ccc2c(c1)C(=O)C(=O)c1ccccc1-2)C(=O)O (Ac-EGQD(X1)-OH)	> 30 µM	–	–	1.5 µM	–
CC(=O)NC(CCC(N)=O)C(=O)N[C@@H](CC(=O)Nc1ccc2c(c1)C(=O)C(=O)c1ccccc1-2)C(=O)O (stereo partly specified)	> 30 µM	–	–	1.1 µM	–
O=C1C(=O)c2cc(-c3cc4ccccc4o3)ccc2-c2ccccc21	–	19 µM	3.6 µM	–	IC50 [5]: > 30 µM
O=C1C(=O)c2cc(Br)ccc2-c2ccccc21	0.6 µM	–	5 µM	0.4 µM	–
O=C1C(=O)c2ccccc2-c2ccccc21 [9,10-PHENANTHRENEQUINONE]	0.3 µM	> 30 µM	1.3 µM	–	–
O=C1C(=O)c2cc(-c3ccccc3F)ccc2-c2ccccc21	–	18 µM	8.4 µM	0.8 µM	IC50 [5]: > 30 µM
COc1ccccc1-c1ccc2c(c1)C(=O)C(=O)c1ccccc1-2	–	16 µM	9.5 µM	–	IC50 [5]: > 30 µM
O=C1C(=O)c2cc(NC(=O)c3c(Cl)cc(Cl)cc3Cl)ccc2-c2ccccc21	1.3 µM	–	12 µM	5.4 µM	–
O=C(COCc1ccccc1)Nc1ccc2c(c1)C(=O)C(=O)c1ccccc1-2	1 µM	18 µM	14 µM	–	–
CC(C)(C)C(=O)Nc1ccc2c(c1)C(=O)C(=O)c1ccccc1-2	–	> 30 µM	3.5 µM	–	IC50 (Procathepsin L): 0.5 µM; IC50 [6]: 7 µM; IC50 (Cathepsin S): 0.4 µM; IC50 [7]: > 30 µM; IC50 (Cathepsin B): > 10 µM; IC50 [5]: 3.8 µM
O=C(Nc1ccc2c(c1)C(=O)C(=O)c1ccccc1-2)c1ccccc1F	3.1 µM	18 µM	20 µM	–	IC50 (Procathepsin L): 0.4 µM; IC50 [6]: 0.6 µM; IC50 (Cathepsin S): 9 µM; IC50 [8]: 0.6 µM; IC50 [7]: 20 µM; IC50 (Cathepsin B): > 10 µM; IC50 [5]: 11 µM
O=C1C(=O)c2cccc([N+](=O)[O-])c2-c2ccc([N+](=O)[O-])cc21	> 30 µM	–	> 30 µM	> 30 µM	–
COC(=O)CCC(=O)Nc1cccc2c1C(=O)C(=O)c1ccccc1-2	0.5 µM	–	9 µM	–	IC50 [6]: 4.4 µM; IC50 [7]: > 30 µM; IC50 (Cathepsin B): > 10 µM
COC(=O)CCCCCCC(=O)Nc1ccc2c(c1)-c1ccccc1C(=O)C2=O	1.3 µM	–	28 µM	0.7 µM	–

SMILES	IC50 (T-cell [1])	IC50 [2]	CC50 (T-cell [3])	IC50 [4]	also measured
N=C(N)NCCC[C@H](NC(=O)c1ccc2c(c1)C(=O)C(=O)c1ccccc1-2)C(=O)N[C@@H](CCC(=O)O)C(=O)N1CCC[C@H]1C(=O)N[C@@H](CCC(=O)O)C(=O)NCC(=O)O (Phenanthrenequinone2carbonyl-REPEG-OH)	5 µM	–	> 30 µM	–	–
O=C1C=C(Nc2ccccc2)c2ccccc2C1=O	–	–	–	> 30 µM	–
O=C1C=C(NCCCN2CCCCC2)c2ccccc2C1=O	–	–	–	> 30 µM	–
O=C(O)CC[C@H](NC(=O)c1ccc2c(c1)C(=O)C(=O)c1ccccc1-2)C(=O)N[C@@H](CCC(=O)O)C(=O)N1CCC[C@H]1C(=O)N[C@@H](CCC(=O)O)C(=O)NCC(=O)O (Phenanthrenequinone2carbonyl-EEPEG-OH)	14.2 µM	–	> 30 µM	–	–
CCOC1=CC(=O)C(=O)c2ccccc21	> 30 µM	–	> 30 µM	–	–
COC(=O)CCCCCCC(=O)Nc1ccc2c(c1)C(=O)C(=O)c1ccccc1-2	–	–	14 µM	–	IC50 (Procathepsin L): > 10 µM; IC50 [6]: 9.9 µM; IC50 (Cathepsin S): > 10 µM; IC50 [7]: > 30 µM; IC50 (Cathepsin B): > 10 µM
N=C(N)NCCC[C@H](NC(=O)c1ccc2c(c1)C(=O)C(=O)c1ccccc1-2)C(=O)N[C@@H](CCCNC(=N)N)C(=O)N1CCC[C@H]1C(=O)N[C@@H](CCC(=O)O)C(=O)NCC(=O)O (Phenanthrenequinone2carbonyl-RRPEG-OH)	11 µM	–	> 30 µM	–	–
N=C(N)NCCC[C@H](NC(=O)[C@@H]1CCCN1C(=O)[C@H](CCCNC(=N)N)NC(=O)CNC(=O)c1ccc2c(c1)C(=O)C(=O)c1ccccc1-2)C(=O)NCC(=O)O (Phenanthrenequinone2carbonyl-GRPRG-OH)	> 30 µM	–	> 30 µM	–	–
O=C1C(=O)c2cccnc2-c2ccccc21	0.2 µM	> 30 µM	2.4 µM	–	IC50 (Procathepsin L): 0.6 µM; IC50 [6]: 14 µM; IC50 (Cathepsin S): 0.4 µM; IC50 [8]: 1.4 µM; IC50 [7]: > 30 µM; IC50 (Cathepsin B): > 10 µM; IC50 [5]: 3.1 µM
O=C1C=C(Br)c2ccccc2C1=O	22 µM	–	> 30 µM	–	–
O=C1C=C(c2cc(Cl)cc(Cl)c2)c2ccccc2C1=O	0.3 µM	–	5.5 µM	–	–
O=C1C(=O)c2cc([N+](=O)[O-])ccc2-c2ccc([N+](=O)[O-])cc21	0.5 µM	–	8 µM	–	–
CCOc1ccccc1-c1ccc2c(c1)C(=O)C(=O)c1ccccc1-2	0.7 µM	–	> 30 µM	–	–
O=C1C(=O)c2ncccc2-c2ccccc21	0.4 µM	–	7 µM	–	–
N=C(N)NCCC[C@H](NC(=O)c1ccc2c(c1)C(=O)C(=O)c1ccccc1-2)C(=O)N[C@@H](CCC(=O)O)C(=O)N1CCC[C@H]1C(=O)N[C@@H](CCCNC(=N)N)C(=O)N[C@@H](CCC(=O)O)C(=O)O (Phenanthrenequinone2carbonyl-REPRE-OH)	20 µM	–	> 30 µM	0.9 µM	–
NC(=O)CC[C@H](NC(=O)[C@@H]1CCCN1C(=O)[C@H](CCC(N)=O)NC(=O)[C@H](CCC(=O)O)NC(=O)c1ccc2c(c1)-c1ccccc1C(=O)C2=O)C(=O)N1CCC[C@H]1C(=O)O ({3Phenanthroyl(9,10-dioxo)}-EQPQP-OH)	> 30 µM	–	> 30 µM	–	–
O=C1C(=O)c2ccoc2-c2ccccc21	–	> 30 µM	3.5 µM	–	–
O=C1C(=O)c2cc(-c3ccc4c(c3)OCO4)ccc2-c2ccccc21	1.7 µM	–	5 µM	–	–
CCCC(=O)Nc1ccc2c(c1)-c1ccccc1C(=O)C2=O	0.8 µM	> 30 µM	9.1 µM	0.8 µM	IC50 [5]: 5.2 µM
